TAAR1 antagonist: antagonists of human TAAR1; 360,000 tested, 1.5% active; inhibition, % at 3 µM; AID 624466; Q96RJ0; CHO RD-HGA16 TAAR1, Fluo-8 calcium fluorescence, antagonist;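 active means inhibition above a per-plate cutoff, the mean inhibition of test compounds on that plate plus 3 SD, cut at about 49% in these data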
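Assay system: RD-HGA16 CHO cells with stable hTAAR1 and Gα16 / Reagent: EC80 β-phenethylamine stimulus / Doses: 3 µM, single point / Timing: dye loading 75 min at 37 °C, then 30 min room temperature / Measured by: Fluo-8 intracellular calcium dye fluorescence, real-time kinetic reads / Controls: vehicle wells and EC80 agonist wells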
MC4R ag barr: human MC4R agonism via beta-arrestin | P32245 | U2OS MC4R beta-arrestin complementation, luminescence; percent of melanotan II response, DMSO zero | activation, % at 8.9 µM | 360,000 tested, 0.98% active | AID 540308;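 active means activation above a per-plate cutoff, the mean activation of sample wells on that plate plus 3 SD, cut at about 8% in these data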
Beta2AR agonist: agonists of human beta-2 adrenergic receptor inducing internalization; Am2.2-beta2AR cells, FAP receptor internalization, flow cytometry; response, % (test concentration not listed); 340,000 tested, 0.43% active;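 active means response above a set limit, near 3 SD of response in nonfluorescent compounds, cut at about 42% in these data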
Target sequence (P07550 whole entry, looked up): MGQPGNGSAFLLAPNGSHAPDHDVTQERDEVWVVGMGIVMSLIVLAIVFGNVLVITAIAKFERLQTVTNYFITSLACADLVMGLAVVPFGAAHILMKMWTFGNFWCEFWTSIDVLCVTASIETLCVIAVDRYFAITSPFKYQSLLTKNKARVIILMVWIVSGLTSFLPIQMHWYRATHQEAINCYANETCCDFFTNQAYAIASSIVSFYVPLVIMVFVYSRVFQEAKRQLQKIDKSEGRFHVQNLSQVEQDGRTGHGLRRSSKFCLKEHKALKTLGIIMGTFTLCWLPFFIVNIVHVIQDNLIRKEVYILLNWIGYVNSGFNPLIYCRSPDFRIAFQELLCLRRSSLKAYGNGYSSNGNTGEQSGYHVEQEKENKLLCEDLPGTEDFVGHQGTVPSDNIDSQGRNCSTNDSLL
m5-HT2A agonist: mouse HTR2A agonism via beta-arrestin recruitment. P35363. CHO-K1 mHTR2A beta-arrestin complementation, luminescence; percent of 30 µM serotonin response. activation, % at 7.6 µM. 360,000 tested, 0.66% active. AID 624169;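 active means activation above a run cutoff, the mean activation of all tested compounds plus 3 SD, cut at about 14% in these data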
TAAR1 ag: human TAAR1 agonism. Q96RJ0. CHO RD-HGA16 TAAR1, Fluo-8 calcium fluorescence; vehicle wells 0%, saturating PEA agonist 100%. activation, % at 3 µM. 360,000 tested, 0.99% active;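 active means activation above the mean activation of all test compounds in the run plus 3 SD, cut at about 38% in these data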
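Test system: RD-HGA16 (CHO) cells co-expressing Gα16 and hTAAR1 / Benchmarks: DMSO vehicle as 0%, PEA at EC100 as 100% / Repeats: no replicates (n 1) / Measure: % activation from peak over basal fluorescence ratio, DMSO-to-PEA scaled / Timing: 17-24 h plating, Fluo-8 75 min 37 °C, 30 min RT / Technique: kinetic Fluo-8 calcium fluorescence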
MC4R antag cAMP: antagonists of human melanocortin 4 receptor (MC4R); P32245; MC4R-expressing cells, MTII-stimulated cAMP, LANCE TR-FRET; inhibition, % at 6.5 µM; 360,000 tested, 0.48% active;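 active means inhibition above its plate's cutoff, the mean of tested wells on that plate plus 3 SD, cut at about 29% in these data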
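system = U2OS cells with stable human MC4R expression | also added = Melanotan II challenge after compound preincubation | dosing = one concentration, 6.5 µM nominal | incubation = compound 30 min, challenge 1 h, detection 1 h | measured by = TR-FRET with Eu-cAMP and labeled anti-cAMP, 671 nm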
Each line names hits and unclear results; the compound was inactive in the other large screens. In the library only some 4.3% were active in any assay of this set; here they are far more common.

CCC1Sc2ccc(S(=O)(=O)Nc3ccc(OC)cc3)cc2NC1=O (configuration not stated)	TAAR1 ag 55.5
CCCCCCC[C@@H](C/C=C/CCC(=O)N(C)C/C(=C/Cl)C/C(=C\C(=O)N1C[C@H](O)CC1=O)OC)OC	TAAR1 antagonist 50
CCCC1(c2ccccc2)NC(=O)N(CC(=O)Nc2ccccc2C(F)(F)F)C1=O (configuration not stated)	none
Cc1ccccc1C(=O)N[C@H](C(=O)N1CCC[C@H]1C(=O)NC1CCCC1)C1CCCCC1	none (no result: MC4R ag barr, Beta2AR agonist, m5-HT2A agonist, MC4R antag cAMP)
COc1ccc(C(N)c2csc(Nc3nncc4ccccc34)n2)cc1 (configuration not stated)	TAAR1 ag 42.0 (no result: Beta2AR agonist)
COc1ccc(-c2nc(CS(=O)CC(=O)NC3CCCC3)c(C)o2)cc1 (configuration not stated)	none
CN(C)S(=O)(=O)c1cccc(C(=O)NC2CCSc3ccccc32)c1 (configuration not stated)	none
N#Cc1ccc(-c2ccc(OCC(=O)Nc3cccnc3)cc2)cc1	TAAR1 antagonist 58.6
COc1ccc(/C=N/NC(=O)CSc2nnc(CCCc3ccc(OC)c(C)c3)o2)cc1	none
COc1cc(NC(=O)c2cccs2)c(OC)cc1NC(=O)CCC(=O)Nc1ccc2ncccc2c1	TAAR1 antagonist 53
Nc1[nH]c(C(=O)c2ccccc2)c(-c2ccc(Cl)cc2)c1C(=O)c1c[nH]c2cc(F)ccc12	none (no result: MC4R ag barr, Beta2AR agonist, m5-HT2A agonist, MC4R antag cAMP)
CNC(=O)c1ccsc1NC(=O)c1ccc2c(c1)CCCC2	TAAR1 antagonist 51.4
Cc1cccc(CN2[C@@H](C)[C@H](c3ccccc3)Oc3cc(Br)ccc3S2(=O)=O)c1	none (no result: MC4R ag barr, Beta2AR agonist, m5-HT2A agonist, MC4R antag cAMP)
O=C(Cc1cccs1)NNC(=S)NC(=O)c1ccccc1	none
COc1ccc(OC)c(S(=O)(=O)N2CCN(C(=O)CCc3ccccc3)CC2)c1	none
CC(=O)n1cc(N(C(=O)CCl)c2ccccc2)c2ccccc21	MC4R ag barr 17.3
COc1cc2ccccc2cc1C(=O)N1CCN(c2ccccn2)CC1	none
COc1cccc(N2CCN(CC(=O)Nc3ccccc3C(=O)NCCc3ccccc3)CC2)c1	TAAR1 antagonist 53
O=C(NCc1cccnc1)NC1(c2ccccc2)CC1	m5-HT2A agonist 20
O=c1[nH]c(/C=C/c2ccccc2F)nc2ccccc12	none
COC(=O)[C@]1(Cc2ccccc2)N[C@H](CN(C)S(=O)(=O)c2ccc(-c3ccccc3)cc2)[C@@H]2C(=O)N(C)C(=O)[C@@H]21	none
COc1ccc(OC)c2c1C(=O)c1ccccc1C2=O	none (no result: MC4R ag barr, Beta2AR agonist, m5-HT2A agonist, MC4R antag cAMP)
c1ccc2c(c1)[nH]c1c3ccccc3sc21	MC4R ag barr 8.3
CCC1(c2ccccc2)NC(=O)N(CC(=O)Nc2ccccc2N2CCCC2)C1=O (configuration not stated)	TAAR1 ag 39
O=C(Nc1ccc(F)cc1)c1oc2ccccc2c1NC(=O)C1CCCC1	none (no result: TAAR1 antagonist, TAAR1 ag)
Nc1nc2c(ncn2[C@@H]2O[C@H](C(=O)NCC(c3ccccc3)c3ccccc3)[C@@H](O)[C@H]2O)c(=O)[nH]1	none (no result: MC4R ag barr, Beta2AR agonist, m5-HT2A agonist, MC4R antag cAMP)
COc1ccc(OC)c(S(=O)(=O)N2CCC(C(=O)Nc3cccc(C(F)(F)F)c3)CC2)c1	TAAR1 antagonist 53
S=C(NCc1ccccc1)Nc1cccc2cnccc12	none
COc1ccc(-c2sc3ccc(OC)cc3c2C#Cc2cncn2C)cc1	none
C=CC[C@H](CC(=O)N(CCO)Cc1ccccc1)C(=O)NC[C@@H](OC(=O)[C@@H](CC=C)Cc1ccc(F)cc1)c1ccccc1	TAAR1 antagonist 56
c1ccc(COc2cccc(-c3cc4nc(NCCOc5ccccc5)ccn4n3)c2)cc1	none (no result: Beta2AR agonist)
CC(=O)Nc1ccc(NC(=O)COc2ccc(-c3ccc(C#N)cc3)cc2)cc1	none
COc1ccc(CN2CCc3ccc(NC(=O)CCc4ccccc4OC)cc3C2)c(O)c1	TAAR1 antagonist 59
CN(CC(=O)NCc1ccc(F)cc1)CC(=O)Nc1ccc(Cl)c(C(F)(F)F)c1	MC4R ag barr 9.0
O=C(c1cc(-c2ccncc2)nc2ccc(Br)cc12)N1CCN(Cc2ccc3c(c2)OCO3)CC1	TAAR1 antagonist 62
O=C(CSc1ncnc2c1cnn2CCc1ccccc1)Nc1cccc(C(F)(F)F)c1	TAAR1 antagonist 60
CCOc1ccc(OCCNC(=O)c2cc(C3CC3)nc3c2cnn3C(C)C)cc1	TAAR1 antagonist 60
Cc1cccc2nc(-c3ccco3)c(Nc3ccc4c(c3)OCCO4)n12	none
Nc1ncnc2c1ncn2[C@@H]1O[C@H](C(=O)N[C@@H](CCc2ccccc2)C(=O)N2CCN(C(=O)N3CCOCC3)CC2)[C@@H](O)[C@H]1O	none (no result: MC4R ag barr, Beta2AR agonist, m5-HT2A agonist, MC4R antag cAMP)
CC(=O)Nc1nnc(SCc2ccc(F)cc2)s1	none
C[C@H]1O[C@@H](O[C@H]2[C@@H](O)C[C@H](O[C@H]3[C@@H](O)C[C@H](O[C@H]4CC[C@@]5(C)[C@H](CC[C@@H]6[C@@H]5C[C@@H](O)[C@]5(C)[C@@H](C7=CC(=O)OC7)CC[C@]65O)C4)O[C@@H]3C)O[C@@H]2C)C[C@H](O)[C@@H]1O	MC4R ag barr 39
COc1cc(C)c(CN2CCC(Oc3ccc(C(=O)N4CCCC4)cc3)CC2)cc1C	none
CCC1Sc2ccc(S(=O)(=O)CCC(=O)Nc3cccc(Br)c3)cc2NC1=O (configuration not stated)	TAAR1 antagonist 48.9
CCOC(=O)c1ccc(N2CCN(c3ccccc3F)CC2)c(NC(=O)Nc2cccc(OC)c2)c1	TAAR1 antagonist 69
Cc1cccc(CS(=O)(=O)c2nnc([C@H](Cc3ccccc3)NC(=O)OC(C)(C)C)o2)c1	Beta2AR agonist 61.2 (no result: TAAR1 antagonist, TAAR1 ag)
CCC1CCCCN1CCCNC(=O)CCC(=O)N1CC(C)Oc2ccccc21 (configuration not stated)	none
Cc1ccc(-n2nc3c(=O)n(C(C)C(=O)NCCC4=CCCCC4)nc(C)c3c2C)cc1 (configuration not stated)	TAAR1 ag 38
CC(=O)Oc1oc(-c2ccccc2)nc1/C=N/c1ccccn1	Beta2AR agonist 64.5
O=C(Nc1cccc(Cl)c1)Nc1ccnc(-c2cccnc2)n1	TAAR1 antagonist 55
CN1CCN(c2ccc(NC(=O)c3ccc(-c4ccc(Br)cc4)o3)cc2)CC1	MC4R ag barr 11
COC(=O)C1=C(C)N(C)C(=NCc2ccc(OC)cc2)NC1c1cccc(F)c1 (configuration not stated)	none (no result: MC4R ag barr, Beta2AR agonist, m5-HT2A agonist, MC4R antag cAMP)
CN1CCN(c2ccc(NC(=O)c3ccc(Oc4ccccc4)cc3)cc2)CC1	TAAR1 ag 38
N#Cc1cccc(C(=O)Nc2ccc(S(=O)(=O)Nc3nccs3)cc2)c1	none
